Test results from publication PMC3969656 (Pharmacognosy Magazine, 2014).

Columns and labels:
[1] = Stability of analytes in rat plasma QC samples and postpreparative stability; format: in vitro ADME; settings: for Stability in rat plasma, recovered percentage: QC samples (0.1, 0.5, and 5.0 μg/mL); for Postpreparative stability: prepared samples, 24 h storage at 4°C
How it was run: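 Drug-free rat plasma was spiked to give QC samples at 0.1, 0.5 and 5.0 μg/mL. Samples were stored at room temperature or -20°C. For postpreparative stability, extracted samples were held at 4°C. Samples were extracted with acetonitrile plus isoliquiritin IS and quantified by C18 water/acetonitrile gradient HPLC-UV at 330 nm. Results are given as percent recovered.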

[2] = ref Park et al., 21, cited from earlier work
[3] = 12 h storage at room temperature

Row | Stability in rat plasma, recovered percentage ([1]; 4-weeks storage at -20°C) [%] | Stability in rat plasma, recovered percentage [1, 3] [%] | Postpreparative stability [1] [%] | Compound | Plasma level after intravenous administration ([2]; intravenous administration of decursin) | Hepatic first-pass metabolism [2]
1 | 100.9 ± 5.9 | 89.9 ± 10.6 | 97.8 ± 5.4 | CC1(C)Oc2cc3oc(=O)ccc3cc2C[C@@H]1O [Decursinol, decursinol] |  | 
2 | 99.0 ± 4.4 | 97.8 ± 7.1 | 100.5 ± 6.1 | CC(C)(O[C@@H]1O[C@H](CO)[C@@H](O)[C@H](O)[C@H]1O)[C@H]1Cc2cc3ccc(=O)oc3cc2O1 [Nodakenin, nodakenin] |  | 
3 |  |  |  | CC(C)=CC(=O)O[C@H]1Cc2cc3ccc(=O)oc3cc2OC1(C)C [decursin] | rapidly decreased | extensive hepatic first-pass metabolism
